Two compounds from ChEMBL document CHEMBL1148584, “Effect of polyamine homologation on the transport and biological properties of heterocyclic amidines” (J Med Chem, 2006) can be followed below.

The IC50 is the point on the concentration scale where inhibition reaches its midpoint.

One series relates to L1210. As to the kind of experiment: Intracellular level of putrescine in L1210 cells in the presence of DFMO at 10 uM. The conditions noted are these: Mus musculus. The class given is functional, cell-based. The method, boiled down:
(§1)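 L1210 cells in RPMI 1640/10% FCS with 2 mM aminoguanidine, seeded at 4 × 10⁴ cells/mL. Conjugate, with or without 5 mM DFMO, added at seeding; cells cultured 48 h, washed in cold NaCl, and extracted with 0.2 N HClO₄. Conjugate and free putrescine, spermidine and spermine quantified by ion-pair HPLC (UV 254 nm, fluorescence ex 345/em 455 nm); normalised to protein. Student's t-test, p<0.05.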
Consider `CC1C[C@]2(C)C(NCCCNCCCCNCCCN)=Nc3ccccc3[C@@H]2N(C)c2ccccc21` (stereo not given in full), for which the Drug uptake is 0.04 nmol/mg.

Regarding `CNc1ccc(C2c3ccccc3N=C(NCCCNCCCCNCCCN)C2(C)C)cc1` (stereo not given), the Drug uptake is 0.07 nmol/mg.

For another series, the system named is L1210. Description: Intracellular level of spermidine in L1210 cells in the presence of DFMO at 10 uM. The conditions noted are these: Mus musculus. The class given is functional, cell-based. The method, boiled down: as §1
In the case of `CC1C[C@]2(C)C(NCCCNCCCCNCCCN)=Nc3ccccc3[C@@H]2N(C)c2ccccc21` (stereo not given in full), the Drug uptake amounted to 0.49 nmol/mg.

Regarding `CNc1ccc(C2c3ccccc3N=C(NCCCNCCCCNCCCN)C2(C)C)cc1` (stereo not given), the Drug uptake came to 0.66 nmol/mg.

The test system of another series is L1210. As to the kind of experiment: Intracellular level of conjugate in L1210 cells in the absence of DFMO at 10 uM. To be noted: Mus musculus. The format is functional, cell-based. In a few lines:
as §1
`CC1C[C@]2(C)C(NCCCNCCCCNCCCN)=Nc3ccccc3[C@@H]2N(C)c2ccccc21` (stereo not given in full) returned a Drug uptake of 0.59 nmol/mg.

Turning to `CNc1ccc(C2c3ccccc3N=C(NCCCNCCCCNCCCN)C2(C)C)cc1` (stereo not given), the Drug uptake amounted to 0.54 nmol/mg.

Another series deals with CHO-MG. As to the kind of experiment: Inhibition of cell growth in CHO-MG cells in the presence of DFMO. The format is functional, cell-based. To be noted: Cricetulus griseus. In a few lines:
(§2)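 L1210 cells seeded at 5 × 10⁴ cells/mL with conjugate added at seeding; CHO/CHO-MG plated at 2 × 10³ cells/mL with conjugate added after overnight (24 h). 5 mM DFMO added together with conjugate; medium contains 2 mM aminoguanidine. After 48 h, growth read by MTT formazan absorbance at 540 nm. IC50 is 50% growth inhibition; mean of three determinations.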
Consider `CC1C[C@]2(C)C(NCCCNCCCCNCCCN)=Nc3ccccc3[C@@H]2N(C)c2ccccc21` (stereo not given in full), for which the IC50 came out at 27 µM.

Consider `CNc1ccc(C2c3ccccc3N=C(NCCCNCCCCNCCCN)C2(C)C)cc1` (stereo not given), for which the IC50 amounted to 23 µM.

Another series concerns the target Phosphodiesterase 1 (Bos taurus, UniProt Q01061+P14100). Description: Inhibition of bovine calmodulin-activated cAMP dependent phosphodiesterase.
Conditions: not given
The class given is protein assay. In a few lines: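 Crude bovine heart PDE preparation containing calmodulin and Ca²⁺ (0.2 milliunit). Incubated 20 min at 37 °C with 0.1 mM [8-³H]cAMP and graded drug concentrations in 30 mM Tris-HCl, 3 mM MgSO₄, 0.6 mM AMP. Stopped with ZnSO₄; Ba(OH)₂ precipitated AMP with BaSO₄; supernatant radioactivity counted. IC50 is the concentration giving 50% inhibition.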
`CC1C[C@]2(C)C(NCCCNCCCCNCCCN)=Nc3ccccc3[C@@H]2N(C)c2ccccc21` (stereo not given in full) gave an IC50 of 19 µM.

In turn, `CNc1ccc(C2c3ccccc3N=C(NCCCNCCCCNCCCN)C2(C)C)cc1` (stereo not given) yielded an IC50 of 23 µM.

For another series, the system named is CHO-MG. Description: Cellular uptake in CHO-MG cells at 25 uM. The format is ADME, cell-based, Cricetulus griseus. The conditions noted are these: chinese hamster. The method, boiled down:
(§3)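 CHO (RPMI 1640, 10% FCS, 2 mM aminoguanidine) and CHO-MG (plus L-proline) cells seeded at 2 × 10⁵ cells/mL. Conjugate added 24 h after seeding and cells harvested 24 h later, then washed in cold 0.14 M NaCl and sonicated in 0.2 N HClO₄. Supernatant analysed by ion-pair reversed-phase HPLC (n-octanesulfonate), expressed as nmol/mg protein; mean ± SD of three determinations.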
In the case of `CNc1ccc(C2c3ccccc3N=C(NCCCNCCCCNCCCN)C2(C)C)cc1` (stereo not given), the Drug uptake was 0.81 nmol/mg.

Test system in a further series: not listed separately
Description: Selectivity for uptake CHO cell line over CHO-MG cell line at 50 uM. The class given is functional, Cricetulus griseus.
Conditions: not given
In a few lines: (§4)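 Ratio of intracellular conjugate level in CHO over CHO-MG cells. Both lines were exposed to conjugate 24 h after seeding at 2 × 10⁵ cells/mL, for 24 h with 2 mM aminoguanidine in the medium. Levels were measured by ion-pair HPLC of perchloric extracts and normalised to protein (nmol/mg).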
For the compound `CC1C[C@]2(C)C(NCCCNCCCCNCCCN)=Nc3ccccc3[C@@H]2N(C)c2ccccc21` (stereo not given in full), the Selectivity ratio came to 1.

Another series relates to L1210. Description: Intracellular level of spermidine in L1210 cells in the absence of DFMO at 10 uM. The class given is functional, cell-based. The conditions noted are these: Mus musculus. The method, boiled down:
as §1
`CC1C[C@]2(C)C(NCCCNCCCCNCCCN)=Nc3ccccc3[C@@H]2N(C)c2ccccc21` (stereo not given in full): the Drug uptake stood at 18 nmol/mg.

In the case of `CNc1ccc(C2c3ccccc3N=C(NCCCNCCCCNCCCN)C2(C)C)cc1` (stereo not given), the Drug uptake is 17 nmol/mg.

The next series has as its system L1210. Description: Intracellular level of conjugate in L1210 cells in the presence of DFMO at 10 uM. The class given is functional, cell-based. The conditions noted are these: Mus musculus. In a few lines: as §1
With `CC1C[C@]2(C)C(NCCCNCCCCNCCCN)=Nc3ccccc3[C@@H]2N(C)c2ccccc21` (stereo not given in full), the Drug uptake was 1.5 nmol/mg.

`CNc1ccc(C2c3ccccc3N=C(NCCCNCCCCNCCCN)C2(C)C)cc1` (stereo not given): the Drug uptake came to 0.74 nmol/mg.

Another series concerns L1210. As to the kind of experiment: Intracellular level of putrescine in L1210 cells in the absence of DFMO at 10 uM. The class given is functional, cell-based. The conditions noted are these: Mus musculus. The method, boiled down:
as §1
Compound `CC1C[C@]2(C)C(NCCCNCCCCNCCCN)=Nc3ccccc3[C@@H]2N(C)c2ccccc21` (stereo not given in full) showed a Drug uptake of 1.5 nmol/mg.

`CNc1ccc(C2c3ccccc3N=C(NCCCNCCCCNCCCN)C2(C)C)cc1` (stereo not given): the Drug uptake stood at 1.1 nmol/mg.

Test system in the next series: not listed separately
As to the kind of experiment: Selectivity for uptake in CHO cell line over CHO-MG cell line at 25 uM. The class given is functional, Cricetulus griseus.
Conditions: not given
In a few lines: as §4
On to `CNc1ccc(C2c3ccccc3N=C(NCCCNCCCCNCCCN)C2(C)C)cc1` (stereo not given), for which the Selectivity ratio is reported as 0.9.

Another series concerns CHO. As to the kind of experiment: Cellular uptake in CHO cells at 25 uM. The format is ADME, cell-based, Cricetulus griseus. The conditions noted are these: chinese hamster. The method, boiled down: as §3
Compound `CNc1ccc(C2c3ccccc3N=C(NCCCNCCCCNCCCN)C2(C)C)cc1` (stereo not given) yielded a Drug uptake of 0.72 nmol/mg.

The subject of the next series is L1210. Description: Intracellular level of spermine in L1210 cells in the absence of DFMO at 10 uM. The class given is functional, cell-based. To be noted: Mus musculus. In a few lines:
as §1
Consider `CC1C[C@]2(C)C(NCCCNCCCCNCCCN)=Nc3ccccc3[C@@H]2N(C)c2ccccc21` (stereo not given in full), for which the Drug uptake was found to be 9.7 nmol/mg.

Take `CNc1ccc(C2c3ccccc3N=C(NCCCNCCCCNCCCN)C2(C)C)cc1` (stereo not given): the Drug uptake is 9.4 nmol/mg.

A further series has as its system L1210. As to the kind of experiment: Inhibition of cell growth in L1210 cells in the presence of DFMO. The class given is functional, cell-based. To be noted: Mus musculus. The method, boiled down:
as §2
For `CC1C[C@]2(C)C(NCCCNCCCCNCCCN)=Nc3ccccc3[C@@H]2N(C)c2ccccc21` (stereo not given in full), the IC50 is 1 µM.

As to `CNc1ccc(C2c3ccccc3N=C(NCCCNCCCCNCCCN)C2(C)C)cc1` (stereo not given), the IC50 was 3.1 µM.

The subject of a further series is CHO. As to the kind of experiment: Inhibition of cell growth in CHO cells in the presence of DFMO. The class given is functional, cell-based. To be noted: Cricetulus griseus. The method, boiled down: as §2
`CC1C[C@]2(C)C(NCCCNCCCCNCCCN)=Nc3ccccc3[C@@H]2N(C)c2ccccc21` (stereo not given in full): the IC50 was determined as 9.1 µM.

Regarding `CNc1ccc(C2c3ccccc3N=C(NCCCNCCCCNCCCN)C2(C)C)cc1` (stereo not given), the IC50 was determined as 11 µM.

The next series relates to CHO. As to the kind of experiment: Cellular uptake in CHO cells at 50 uM. The class given is ADME, cell-based, Cricetulus griseus. To be noted: chinese hamster. In a few lines: as §3
`CC1C[C@]2(C)C(NCCCNCCCCNCCCN)=Nc3ccccc3[C@@H]2N(C)c2ccccc21` (stereo not given in full) had a Drug uptake of 0.66 nmol/mg.

The test system of a further series is L1210. As to the kind of experiment: Intracellular level of spermine in L1210 cells in the presence of DFMO at 10 uM. The format is functional, cell-based. To be noted: Mus musculus. In a few lines: as §1
With `CC1C[C@]2(C)C(NCCCNCCCCNCCCN)=Nc3ccccc3[C@@H]2N(C)c2ccccc21` (stereo not given in full), the Drug uptake was 5.8 nmol/mg.

`CNc1ccc(C2c3ccccc3N=C(NCCCNCCCCNCCCN)C2(C)C)cc1` (stereo not given): the Drug uptake came to 7.8 nmol/mg.

In the next series the test system is CHO-MG. Description: Cellular uptake in CHO-MG cells at 50 uM. The class given is ADME, cell-based, Cricetulus griseus. To be noted: chinese hamster. The method, boiled down: as §3
Take `CC1C[C@]2(C)C(NCCCNCCCCNCCCN)=Nc3ccccc3[C@@H]2N(C)c2ccccc21` (stereo not given in full): the Drug uptake was 0.66 nmol/mg.
